GPR7 antag: human neuropeptides B/W receptor 1 antagonism; P48145; GPR7-expressing cells, fluorescence antagonist assay; inhibition, % at 4.4 µM; 290,000 compounds, 1.1% hits; AID 1861; in the data active = inhibition above about 16%, passing the limit was not always enough;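 also: cells stimulated with the agonist NPW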
Target sequence (P48145 whole entry, looked up): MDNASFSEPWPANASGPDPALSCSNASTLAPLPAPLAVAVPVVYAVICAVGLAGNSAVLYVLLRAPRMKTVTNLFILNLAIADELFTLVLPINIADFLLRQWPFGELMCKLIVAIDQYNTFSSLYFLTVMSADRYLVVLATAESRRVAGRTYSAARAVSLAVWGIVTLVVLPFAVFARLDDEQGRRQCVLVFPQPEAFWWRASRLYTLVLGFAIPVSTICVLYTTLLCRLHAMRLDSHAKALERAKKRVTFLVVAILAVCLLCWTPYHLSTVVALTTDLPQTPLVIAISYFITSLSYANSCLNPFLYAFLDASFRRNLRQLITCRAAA
TAAR1 agonist: agonists of human TAAR1. AID 624467. Q96RJ0. 360,000 compounds, 0.99% hits. CHO RD-HGA16 TAAR1, Fluo-8 calcium fluorescence; vehicle wells 0%, saturating PEA agonist 100%. activation, % at 3 µM;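 active = activation above the mean activation of all test compounds in the run plus 3 SD, cut at about 38% in these data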
Target sequence (Q96RJ0 whole entry, looked up): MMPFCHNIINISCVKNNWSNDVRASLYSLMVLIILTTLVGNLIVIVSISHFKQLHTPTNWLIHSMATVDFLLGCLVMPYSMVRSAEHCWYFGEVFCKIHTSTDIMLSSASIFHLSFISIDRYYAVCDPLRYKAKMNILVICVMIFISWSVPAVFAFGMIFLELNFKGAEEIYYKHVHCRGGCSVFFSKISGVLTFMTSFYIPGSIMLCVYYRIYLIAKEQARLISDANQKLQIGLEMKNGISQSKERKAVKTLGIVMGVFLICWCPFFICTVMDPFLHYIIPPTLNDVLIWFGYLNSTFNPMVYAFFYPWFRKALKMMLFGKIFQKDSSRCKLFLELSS
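Assay system – CHO-derived RD-HGA16 cells with stable Gα16 and human TAAR1 · Compound dosing – one-point dosing at 3 µM (nominal) · Incubation – 17-24 h seeding, 75 min 37 °C dye, 30 min RT · Measured by – kinetic Fluo-8 calcium fluorescence · Control set – DMSO vehicle as 0%, PEA at EC100 as 100% · Repeats – single well for each compound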
OX1R antag-1: human HCRTR1 antagonism. O43613. inhibition, % at 5 µM. 330,000 compounds, 0.43% hits. CHO/OX1R cells, Fluo-8 calcium fluorescence, orexin A;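 active = inhibition above its plate's threshold, mean inhibition of all tested compounds on the plate plus 3 SD, cut at about 37% in these data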
CHO parental Ca: counter-screen for OX1R antagonists: effect in parental CHO cells; parental CHO-K1, ATP-induced calcium, Fluo-8 fluorescence; inhibition, % at 5.6 µM; 330,000 compounds, 0.63% hits; AID 463079;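 active = inhibition above that plate's mean sample inhibition plus 3 SD, cut at about 26% in these data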
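Test system: untransfected parental CHO cell line; also added: ATP stimulus; dosing: 5.6 µM, single dose; signal: calcium-sensitive Fluo-8 fluorescence; measure: percent inhibition of ATP-evoked calcium rise, normalized to controls; benchmarks: low control ATP plus DMSO, high control DMSO only; replication: one well per compound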
OX1R antag-2: OX1R (human) antagonism. O43613. inhibition, % at 6.6 µM. OX1R-expressing cells, FRET antagonist read-out. AID 485270. 330,000 compounds, 1.8% hits; in the data active = inhibition mostly above about 38%, no sharp cut-off; inactive = mostly below about 40%
TAAR1 antag: antagonists of human TAAR1; CHO RD-HGA16 TAAR1, Fluo-8 calcium fluorescence, antagonist; inhibition, % at 3 µM; AID 624466; 360,000 compounds, 1.5% hits;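 active = inhibition above a per-plate cutoff, the mean inhibition of test compounds on that plate plus 3 SD, cut at about 49% in these data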
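Assay system: CHO-derived RD-HGA16 cells stably expressing human TAAR1 plus Gα16. Timing: 140 s kinetic read after compound, 140 s after agonist. Technique: kinetic Fluo-8 calcium fluorescence measurement. Measure: % inhibition of agonist calcium response.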
TAAR1 ag confirm: human TAAR1 agonism, confirmed. shares compounds with TAAR1 agonist. CHO RD-HGA16 TAAR1, Fluo-8 calcium fluorescence; scaled: DMSO 0%, maximal phenethylamine 100%. activation, % at 3 µM. 2,400 compounds, 82% hits. AID 651783;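 active = activation above a cutoff set at the run's mean compound activation plus 3 SD, cut at about 39% in these data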
Ga16 nonsel ag: counter-screen for TAAR1 agonists: nonselective agonists in parental cells | activation, % at 3 µM | AID 651787 | shares compounds with TAAR1 agonist | 2,400 compounds, 50% hits | CHO-Ga16 parental, Fluo-8 calcium fluorescence; normalized to maximal ATP response, DMSO zero;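 active = activation above the run cutoff, the mean activation over all tested wells plus 3 SD, cut at about 12% in these data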
TAAR1 desensitize: TAAR1 response desensitization, agonist counter-screen. CHO RD-HGA16 hTAAR1, Fluo-8 calcium, beta-PEA response inhibition. inhibition, % at 3 µM. shares compounds with TAAR1 agonist. 2,400 compounds, 46% hits;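 active = inhibition above the run cutoff, the mean inhibition of all test compounds plus 3 SD, cut at about 49% in these data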;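 also: beta-PEA stimulus applied at its EC80; loss of beta-PEA calcium signal after compound pretreatment read as receptor desensitization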
Ga16 antag count: nonselective Ga16 antagonism, counter-screen. shares compounds with TAAR1 agonist. CHO-Ga16 ATP-induced calcium, Fluo-8 fluorescence. inhibition, % at 3 µM. 2,400 compounds, 39% hits;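 active = inhibition above the plate's mean compound inhibition plus 3 SD, computed per plate, cut at about 22% in these data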
Numbers stand for hits. The list is not random: actives were taken first. Their share in the collection is about 4.5%.

For O=S(=O)(c1ccc(F)cc1)N1CCc2ccccc21 the results were GPR7 antag inactive, TAAR1 agonist inactive, OX1R antag-1 inactive, CHO parental Ca inactive, OX1R antag-2 inactive and TAAR1 antag inactive.
For Cc1cc(C)c(S(=O)(=O)NCCc2ccccc2)c(C)c1 the results were GPR7 antag inactive, TAAR1 agonist 46, OX1R antag-1 inactive, CHO parental Ca inactive, OX1R antag-2 inactive, TAAR1 antag inactive, TAAR1 ag confirm 52, Ga16 nonsel ag inactive, TAAR1 desensitize inactive and Ga16 antag count inactive.
`Cc1nc(N2CCN(c3ccccn3)CC2)c2c(C)c(C(=O)Nc3ccccc3F)sc2n1` gave GPR7 antag inactive, TAAR1 agonist inactive, OX1R antag-1 inactive, CHO parental Ca inactive, OX1R antag-2 inactive and TAAR1 antag inactive.
Screening CCc1nc(N)c(C#N)c(-c2ccco2)c1C returned GPR7 antag inactive, TAAR1 agonist 81, OX1R antag-1 inactive, CHO parental Ca inactive, OX1R antag-2 inactive, TAAR1 antag inactive, TAAR1 ag confirm inactive, Ga16 nonsel ag inactive, TAAR1 desensitize inactive and Ga16 antag count inactive.
O=C(c1ccccc1)c1ccc(OCC(O)CNCc2ccc(Cl)cc2)cc1 (stereo not drawn) was read as GPR7 antag inactive, TAAR1 agonist 49, OX1R antag-1 inactive, CHO parental Ca inactive, OX1R antag-2 inactive, TAAR1 antag inactive, TAAR1 ag confirm 48, Ga16 nonsel ag 17, TAAR1 desensitize inactive and Ga16 antag count 28.
`COc1ccccc1CCNS(=O)(=O)CCNC(=O)c1ccc2c(c1)OCO2` gave TAAR1 agonist 74, OX1R antag-1 inactive, CHO parental Ca inactive, OX1R antag-2 inactive, TAAR1 antag inactive, TAAR1 ag confirm 91, Ga16 nonsel ag inactive, TAAR1 desensitize 73 and Ga16 antag count inactive.
For CCOC(=O)/C(C#N)=C/c1cn(CCC(=O)O)nc1-c1cccc(Br)c1 the results were GPR7 antag inactive, TAAR1 agonist inactive, OX1R antag-1 inactive, CHO parental Ca inactive, OX1R antag-2 inactive and TAAR1 antag inactive.
For CCOC(=O)C1CCN(c2nc(-c3ccccc3)nc3c2oc2ccccc23)CC1 the results were GPR7 antag inactive, TAAR1 agonist inactive, OX1R antag-1 inactive, CHO parental Ca inactive, OX1R antag-2 inactive and TAAR1 antag inactive.
Screening Cc1cc(/C=N/Nc2ncnc(N)c2[N+](=O)[O-])c(C)n1-c1ccccc1 returned GPR7 antag inactive, TAAR1 agonist 73, OX1R antag-1 inactive, CHO parental Ca inactive, OX1R antag-2 51, TAAR1 antag inactive, TAAR1 ag confirm 120, Ga16 nonsel ag 49, TAAR1 desensitize 83 and Ga16 antag count inactive.
`Cc1cccc2cc(C#N)c(N3CCN(C)CC3)nc12` gave GPR7 antag inactive, TAAR1 agonist 67, OX1R antag-1 inactive, CHO parental Ca inactive, OX1R antag-2 inactive, TAAR1 antag inactive, TAAR1 ag confirm 76, Ga16 nonsel ag inactive, TAAR1 desensitize inactive and Ga16 antag count inactive.
`Cc1sc(NC(=O)CSc2nnc3scc(-c4ccccc4)n23)c(C#N)c1C` gave GPR7 antag inactive, TAAR1 agonist inactive, OX1R antag-1 inactive, CHO parental Ca inactive, OX1R antag-2 inactive and TAAR1 antag inactive.
For O=C(NCCc1ccccc1)/C(=C\c1ccc([N+](=O)[O-])cc1)NC(=O)c1ccc(Br)cc1 the results were GPR7 antag inactive, TAAR1 agonist 56, OX1R antag-1 inactive, CHO parental Ca inactive, OX1R antag-2 inactive, TAAR1 antag inactive, TAAR1 ag confirm inactive, Ga16 nonsel ag inactive, TAAR1 desensitize inactive and Ga16 antag count inactive.
For COc1ccc(C=C2SC(=O)NC2=O)cc1OC the results were TAAR1 agonist inactive and TAAR1 antag inactive.
C[C@@H]1ON(C)[C@H]2C[C@H]3c4[nH]c5c(-c6ccc(C(F)(F)F)cc6)cccc5c4CCN3C(=O)[C@@H]12 was read as TAAR1 agonist inactive and TAAR1 antag inactive.
COc1ccc(S(=O)(=O)Nc2ccc(-c3ccc4nncn4n3)cc2)c(OC)c1 was read as TAAR1 agonist inactive, OX1R antag-1 inactive, CHO parental Ca inactive, OX1R antag-2 inactive and TAAR1 antag inactive.
O=C(O)[C@@H]1CCCN(S(=O)(=O)c2cccc3cccnc23)C1 was read as TAAR1 agonist inactive, OX1R antag-1 inactive, CHO parental Ca inactive, OX1R antag-2 inactive and TAAR1 antag inactive.
`OCCNc1nc(Nc2cccc(O)c2)nc2ccccc12` gave GPR7 antag inactive, TAAR1 agonist 97, OX1R antag-1 inactive, CHO parental Ca inactive, OX1R antag-2 inactive, TAAR1 antag 84, TAAR1 ag confirm 101, Ga16 nonsel ag inactive, TAAR1 desensitize 98 and Ga16 antag count inactive.
CCCC(=O)NNC(=O)c1c(O)c2ccccc2[nH]c1=O was read as GPR7 antag inactive, TAAR1 agonist inactive, OX1R antag-1 inactive, CHO parental Ca inactive, OX1R antag-2 inactive and TAAR1 antag inactive.
COC(=O)c1cc2c([nH]c3ccccc32)c(C)n1 was read as GPR7 antag inactive.
For Cc1cc(C)c(C#N)c(Nc2cccc(C)c2C)n1 the results were GPR7 antag inactive, TAAR1 agonist inactive, OX1R antag-1 inactive, CHO parental Ca inactive, OX1R antag-2 inactive and TAAR1 antag inactive.
For O=c1c2nnn(-c3ccc(Br)cc3)c2ncn1Cc1ccccn1 the results were GPR7 antag inactive, TAAR1 agonist inactive, OX1R antag-1 inactive, CHO parental Ca inactive, OX1R antag-2 inactive and TAAR1 antag inactive.
`O=C(Nc1cccc(S(=O)(=O)N2CCOCC2)c1)c1ccc(N2CCOCC2)c([N+](=O)[O-])c1` gave GPR7 antag inactive, TAAR1 agonist inactive, OX1R antag-1 inactive, CHO parental Ca inactive, OX1R antag-2 inactive and TAAR1 antag inactive.

Screening data from PubChem.
